The results in this text go back to ChEMBL document CHEMBL1123497, “Structure-activity studies of 4,6-disubstituted 2-(morpholinocarbonyl)furo[3,2-b]indole derivatives with analgesic and antiinflammatory activities” (1986).

Holding throughout (assay type): functional
Assay [1] has as its system Rattus norvegicus. Nature of the assay: Compound was evaluated for antiinflammatory activity by Carrageenan edema assay in rats. In short, it runs like this: (§1)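 Groups of six male Wistar rats (130–170 g) were dosed orally 60 min before a subplantar injection of 0.5% λ-carrageenin suspension (0.1 mL/rat) into the left hind paw. Foot volume was measured every 60 min for 360 min, and % swelling was compared with controls. ED50 and 95% confidence limits came from Litchfield–Wilcoxon. Screening used % edema inhibition at 100 mg/kg po.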
In general terms: In the carrageenan paw model, swelling and tenderness develop within hours.

The species entered for assay [2] is Mus musculus. Nature of the assay: Analgesic activity by acetic acid writhing assay in mice. Also noted: concentration or dose not given beside the values. The method, boiled down:
(§2)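 Mice received drug orally 30 min before an ip injection of 0.7% acetic acid (10 mL/kg). Writhes were counted 10–20 min after injection, and % inhibition was taken against a control group. ED50 and 95% confidence limits came from the Litchfield–Wilcoxon method.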
A general note: In writhing tests, fewer writhes than in controls are read as antinociception.

The species entered for assay [3] is Rattus norvegicus. Kind of assay: Compound was evaluated for analgesic activity in Adjuvant-induced arthritic pain test in rats. The method, boiled down:
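Groups of six male SD rats (160–200 g) received 0.5% Mycobacterium butyricum suspension (0.1 mL/rat) intradermally into the distal tail. After 15–18 days, rats that vocalized on gentle flexion were dosed orally, and the pain response was checked every 60 min for 300 min. Absence of response counted as positive. ED50 and 95% confidence limits came from Litchfield–Wilcoxon.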

Assay [4] is filed under the species Mus musculus. Kind of assay: Inhibition of acetic acid induced writhing in mice. In short, it runs like this:
as §2

For assay [5], the system named is Rattus norvegicus. Kind of assay: Antiinflammatory activity by Carrageenan edema assay in rats. On the set-up: concentration or dose not given beside the values; unit not given here. The method, boiled down: as §1
The species entered for assay [6] is Mus musculus. Nature of the assay: Compound was evaluated for analgesic activity in Pressure test in mice. In short, it runs like this: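 Groups of 10 male ddY mice (19–24 g) were dosed orally, and pain threshold to pressure was measured every 30 min for 120 min. A postdrug threshold raised more than 50% over the predrug value counted as positive. ED50 and 95% confidence limits came from Litchfield–Wilcoxon.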

Assay [7] is filed under the species Mus musculus. Nature of the assay: Compound was evaluated for analgesic activity in Acetic acid writhing assay in mice. The method, boiled down: as §2
The species entered for assay [8] is Rattus norvegicus. Kind of assay: Compound was evaluated for analgesic activity in Randall-Selitto test in inflamed foot rats. The method, boiled down:
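Groups of six male Wistar rats (90–110 g) received 20% yeast suspension (0.1 mL/rat) subplantar into the right hind paw, then oral drug 120 min later. Pain threshold was read every 60 min for 240 min. A rise of more than 50% over the control group counted as positive. ED50 and 95% confidence limits came from Litchfield–Wilcoxon.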

The subject of assay [9] is Rattus norvegicus. Nature of the assay: Compound was evaluated for antiinflammatory activity in rats by carrageenan edema test. In short, it runs like this: as §1
The species entered for assay [10] is Rattus norvegicus. Nature of the assay: Compound was evaluated for analgesic activity in Randall-Selitto test in normal foot rats.
For assay [11], the species on record is Rattus norvegicus. Nature of the assay: Compound was evaluated for antipyretic activity in rats by yeast induced fever test. In short, it runs like this:
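Groups of six male Wistar rats (190–210 g) received 7.5% yeast suspension sc (10 mL/kg). Rats whose temperature rose by more than 1 °C were dosed orally 180 min later. Body temperature was recorded automatically every 60 min for 360 min, and % inhibition was compared with controls. ED50 and 95% confidence limits came from Litchfield–Wilcoxon.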

With `COC(=O)n1c2ccccc2c2oc(C(=O)N3CCOCC3)cc21`, the Inhibition was found to be 2% with Rattus norvegicus [1] and 1% in the assay filed under Mus musculus [2].

`CCCCC(CC)C(=O)n1c2cc(C(F)(F)F)ccc2c2oc(C(=O)N3CCOCC3)cc21` (configuration not stated): the ED50 (in general, the dose at which the effect has come halfway, by size or by number of responders) was determined as 1.7 mg/kg in the assay listed under Rattus norvegicus [3]; 0.7 mg/kg in the assay filed under Mus musculus [4]; 7 mg/kg in the assay listed under Mus musculus [6]; 0.7 mg/kg in the assay listed under Mus musculus [7]; 1.7 mg/kg in the assay listed under Rattus norvegicus [8]; 5.4 mg/kg with Rattus norvegicus [9]. Also, the ED50 in the assay listed under Rattus norvegicus [10] was 5.9 mg/kg; in the assay filed under Rattus norvegicus [11] it was 0.059 mg/kg. Also, the Inhibition in the assay filed under Mus musculus [2] is given as 3%; in the assay on Rattus norvegicus [5], 3.
